Data set [1] in a line: Water solubility of peptides. Format: physicochemical. Particulars: peptide excluded from synthesis for ITC; 'would be' marginally soluble.
Data set [2] concerns the target T1, carbamylated fibrinogen (cFgn) (Bos taurus, UniProt P02672+P02676+P12799, DEL436-444).
T1 sequence (P02672 20-615): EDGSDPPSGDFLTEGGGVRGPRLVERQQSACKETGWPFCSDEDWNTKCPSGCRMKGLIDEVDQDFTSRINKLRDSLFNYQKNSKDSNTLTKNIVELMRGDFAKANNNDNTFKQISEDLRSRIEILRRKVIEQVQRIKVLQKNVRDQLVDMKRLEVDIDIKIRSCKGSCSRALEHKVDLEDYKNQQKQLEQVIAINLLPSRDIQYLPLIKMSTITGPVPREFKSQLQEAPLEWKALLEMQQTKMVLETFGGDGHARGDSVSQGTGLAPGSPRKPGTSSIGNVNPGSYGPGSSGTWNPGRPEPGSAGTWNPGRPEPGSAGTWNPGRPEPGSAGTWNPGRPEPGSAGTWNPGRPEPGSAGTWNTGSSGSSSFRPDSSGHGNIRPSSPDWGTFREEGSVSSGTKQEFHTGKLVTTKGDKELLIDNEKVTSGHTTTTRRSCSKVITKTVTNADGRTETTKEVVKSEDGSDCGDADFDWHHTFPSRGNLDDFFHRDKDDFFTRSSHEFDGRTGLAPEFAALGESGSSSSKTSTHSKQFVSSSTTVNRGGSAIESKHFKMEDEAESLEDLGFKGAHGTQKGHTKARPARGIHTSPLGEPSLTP
T1 sequence (P02676 1-468): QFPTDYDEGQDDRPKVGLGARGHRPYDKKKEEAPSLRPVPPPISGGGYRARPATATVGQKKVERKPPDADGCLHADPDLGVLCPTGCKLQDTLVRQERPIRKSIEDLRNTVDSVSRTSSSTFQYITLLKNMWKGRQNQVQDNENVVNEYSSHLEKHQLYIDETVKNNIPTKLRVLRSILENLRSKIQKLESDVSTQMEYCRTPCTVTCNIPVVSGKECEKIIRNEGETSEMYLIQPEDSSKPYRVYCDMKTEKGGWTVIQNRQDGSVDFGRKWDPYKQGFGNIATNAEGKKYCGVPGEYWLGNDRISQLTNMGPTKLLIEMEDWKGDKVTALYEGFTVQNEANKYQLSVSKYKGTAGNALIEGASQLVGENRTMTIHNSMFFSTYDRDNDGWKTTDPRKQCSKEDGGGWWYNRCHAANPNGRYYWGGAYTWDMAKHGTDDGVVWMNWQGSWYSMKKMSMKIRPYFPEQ
T1 sequence (P12799 25-435 limits assumed): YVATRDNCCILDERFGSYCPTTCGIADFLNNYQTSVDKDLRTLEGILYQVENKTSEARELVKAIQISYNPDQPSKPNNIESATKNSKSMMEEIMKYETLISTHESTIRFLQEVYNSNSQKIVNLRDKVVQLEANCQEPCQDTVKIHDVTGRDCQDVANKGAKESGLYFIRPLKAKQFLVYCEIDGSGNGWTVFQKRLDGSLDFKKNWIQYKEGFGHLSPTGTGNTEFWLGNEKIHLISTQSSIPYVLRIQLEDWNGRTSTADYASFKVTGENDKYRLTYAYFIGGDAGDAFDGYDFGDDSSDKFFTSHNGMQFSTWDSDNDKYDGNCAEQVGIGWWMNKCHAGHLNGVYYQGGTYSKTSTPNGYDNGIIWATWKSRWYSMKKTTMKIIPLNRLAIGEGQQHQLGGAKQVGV
Nature of the data set: ITC titration of peptide into cFgn. Format: binding, bovine. The essentials:
(§1)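 Bovine plasma fibrinogen was used either native or carbamylated by stirring 0.008 mM protein with 0.1 M sodium cyanate in 0.1 M phosphate pH 7.4 at room temperature for 2 days. Cell held 4 μM protein; peptide titrant was 0.21 mM; both were in 0.1 M sodium phosphate pH 7.4. 50 injections 200 s apart, 150 rpm, 25 °C. Dilution heat subtracted, independent-model fit, repeated at least twice.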
(In general: ITC needs no label: the signal is the heat of the interaction.)

In data set [3] the target is carbamylated HSA (cHSA-2) (Homo sapiens, UniProt P02768). Nature of the data set: ITC titration of peptide into cHSA-2. Format: binding.
The test system of the next data set is native Fgn (fibrinogen). Nature of the data set: ITC titration of peptide into native Fgn. The data set is classed as binding, bovine. The conditions noted are these: peptide 0.21 mM into Fgn 4 μM, 0.1 M sodium phosphate pH 7.4, 25 °C. Summed up:
as §1

Data set [4] addresses anti-Hcit (anti-carbamylation (homocitrulline) polyclonal antibody). Nature of the data set: ITC titration of peptide into anti-Hcit. The data set is classed as binding, rabbits. The conditions noted are these: peptide into solution containing only anti-Hcit, 25 °C, 0.01 M PBS pH 7.4 containing 50% glycerol and 0.02% NaN3 (control test).
Another data set deals with cHSA (Homo sapiens, UniProt P02768). Put plainly: ITC titration of peptide into cHSA of different levels of carbamylation. Format: binding.
Chain of cHSA (P02768 25-609): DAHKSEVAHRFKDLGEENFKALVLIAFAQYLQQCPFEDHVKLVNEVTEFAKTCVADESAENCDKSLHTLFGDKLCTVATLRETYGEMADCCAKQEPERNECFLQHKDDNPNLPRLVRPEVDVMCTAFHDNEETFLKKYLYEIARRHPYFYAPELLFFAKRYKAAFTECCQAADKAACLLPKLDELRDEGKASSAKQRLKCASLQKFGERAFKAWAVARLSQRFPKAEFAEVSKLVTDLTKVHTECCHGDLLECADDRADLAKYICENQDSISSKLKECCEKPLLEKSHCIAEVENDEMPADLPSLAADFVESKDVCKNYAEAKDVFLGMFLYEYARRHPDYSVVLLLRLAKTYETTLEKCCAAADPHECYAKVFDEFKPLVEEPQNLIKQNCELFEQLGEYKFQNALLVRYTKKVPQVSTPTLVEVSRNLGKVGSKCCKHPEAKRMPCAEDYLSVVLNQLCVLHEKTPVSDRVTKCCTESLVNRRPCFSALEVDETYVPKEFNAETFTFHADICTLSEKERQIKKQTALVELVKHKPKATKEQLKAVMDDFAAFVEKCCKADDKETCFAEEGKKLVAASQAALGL
The target in a further data set is native HSA (Homo sapiens, UniProt P02768). Put plainly: ITC titration of peptide into native HSA. The data set is classed as binding. The conditions noted are these: 0.1 M sodium phosphate pH 7.4, 25 °C.
Chain of native HSA (P02768 25-609): as above
Data set [5] addresses carbamylated HSA (cHSA-3) (Homo sapiens, UniProt P02768). Nature of the data set: ITC titration of peptide into cHSA-3. The data set is classed as binding. The conditions noted are these: pH 7.4.
The target in data set [6] is carbamylated HSA (cHSA-1) (Homo sapiens, UniProt P02768). Put plainly: ITC titration of peptide into cHSA-1. The conditions noted are these: pH 7.4. Format: binding.
Data set [7] has as its target Anti-carbamylation (homocitrulline) polyclonal antibody (anti-Hcit) (rabbit). Nature of the data set: ITC.
Data set [8] addresses Albumin from human serum (native HSA) (human, UniProt P02768 25-609). Put plainly: ITC.
Data set [9] has as its target Carbamylated human serum albumin, Hcit% 2.7 (cHSA-2) (human) (UniProt P02768). Nature of the data set: ITC.

These results are taken from publication PMC7860060 (ACS Omega, 2021).

Entries after “also recorded” stand apart in the source; their conditions may differ. Where no end group is shown, it is not given here.

Chain of Albumin from human serum (native HSA) (P02768 25-609): as above

TPTIAIAQYNKW [cH2-p5]: the “aqueous solubility (expected)” value in data set [1] is on record as “marginally soluble”.
What is called Kd is a measure of binding affinity in units of concentration. Low values mean higher affinity, high ones lower affinity. GSAARTISPSLL [cH2-p1]: the Kd in data set [2] was 84 µM; in data set [3] (pH 7.4) it was 97 µM; in [4], 1000 µM; on cHSA, around 100 µM; in [5], 99 µM; in data set [6], 120 µM. In addition, in [2] (ITC titration peaks, pH 7.4, 25 °C), the “binding thermodynamics (sign of heat), cFgn” value is “endothermic”. In data set [2] (cFgn versus native Fgn), the “binding to carbamylated versus native fibrinogen (ITC)” value is “binding specificity to carbamylated fibrinogen (cFgn); also recorded: found to bind cFgn over the native protein”. Moreover, in data set [3] (ITC, comparison with native HSA), the “Kd to cHSA relative to Kd to native HSA” value was “almost 1 order of magnitude lower than its Kd to native HSA”. The “binding affinity for cHSA versus HSA (ITC and ELISA)” value in [3] (both ITC and ELISA results) is on record as “consistently higher binding affinity for cHSA than HSA”. Moreover, the “binding to native Fgn (ITC)” value with native Fgn (fibrinogen) is “not binding to native Fgn at all”. On cHSA (ITC titration peaks, HSA/cHSA, pH 7.4, 25 °C), the “binding thermodynamics (sign of heat), HSA/cHSA” value is “exothermic”. The “influence of extent of carbamylation on binding affinity” value at cHSA (ITC, cHSA-1, cHSA-2, cHSA-3) is “difference in surface charge did not seem to affect the binding affinity; also recorded: not found to be influenced by the extent of carbamylation”. Further, the “binding to HSA in words (ITC)” value on native HSA is recorded as “too weak to produce an obvious titration curve”.
In the case of WPARTSAPFTNS [cH2-p3], the “aqueous solubility (expected)” value in [1] is “marginally soluble”.

B1: cH2-p1 peptide (synthetic) (peptide)
peptide: GSAARTISPSLL
In the case of B1, the Kd in [7] and in [8] was 1000 µM each time.

B2: cH2-p6 peptide (synthetic) (peptide)
peptide: TLGLRPVPVATT
In data set [9], B2 displayed a Kd of 200 µM.

B3: cH2-p4 peptide (synthetic) (peptide)
peptide: AHPHSDKLVPPR
On to B3, for which, in data set [9], the Kd amounted to 130 µM.
